# Measured values taken from ChEMBL document CHEMBL2429803, “Animal toxicity of hairpin pyrrole-imidazole polyamides varies with the turn unit” (J Med Chem, 2013).
# Assays:
# [1] = Drug uptake in human LNCAP cell nucleus at 2 uM after 24 hrs by confocal microscopic analysis; assay type: ADME, cell-based
# How it was run: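 LNCaP cells incubated 24 h with 2 μM of the fluorescein-conjugated polyamide. Nuclear localization imaged by confocal microscopy.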
# Mus musculus [2] = assay: Toxicity in C57BL/6J mouse assessed as karyomegaly in kidney at 1 mg/kg, sc administered every 3 days for a cycle of 3 injections measured 2 days post last injection; assay type: organism-based; parameters: dose 1 mg/kg, route subcutaneous; settings: in vivo, 48 h
# How it was run: (§1)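 Male C57BL/6J mice, 8 weeks old, given 1 mg/kg sc every 3 days for three injections and sacrificed 2 days after the last one. Two mice per group fixed in 10% formalin. A veterinary pathologist, blinded, examined cecum, duodenum, heart, ileum, kidney, liver, lung, pancreas, spleen and stomach. Lesions graded mild, moderate or severe.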
# Mus musculus [3] = assay: Acute toxicity in C57BL/6J mouse assessed as lesions in GI tract at 1 to 10 mg/kg, sc after 9 days; assay type: organism-based, Gastrointestinal tract; parameters: dose 1-10 mg/kg, route subcutaneous; settings: in vivo, 216 h
# How it was run: (§2)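 Male C57BL/6J mice, 8 weeks old, received a single sc dose (1, 3 or 10 mg/kg in 25% DMSO/saline, n = 4 per group) and were sacrificed after 9 days. Two representative animals per group were fixed in 10% formalin. Cecum, duodenum, heart, ileum, kidney, liver, lung, pancreas, spleen and stomach were examined blind by a veterinary pathologist and lesions graded mild, moderate or severe.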
# [4] = Metabolic stability in mouse liver microsomes after 1 hr by LC/MS/MS analysis in presence of NADPH; assay type: ADME, Microsome; settings: read-out: Stability
# How it was run: (§3)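 Compound incubated at 37 °C for 60 min with 1 mg/mL human or mouse liver microsomes in 100 mM KH2PO4, 3 mM MgCl2, pH 7.4, with 2 mM NADPH or without it. Stopped with ice-cold methanol, then precipitate removed. Analyzed by LC/MS/MS as % remaining versus time zero. Duplicates.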
# Mus musculus [5] = assay: Acute toxicity in C57BL/6J mouse assessed as mild lymphoid apoptosis in white pulp of spleen at 10 mg/kg, sc after 9 days; assay type: organism-based; parameters: dose 10 mg/kg, route subcutaneous; settings: in vivo, 216 h; how it was run: as §2
# Mus musculus [6] = assay: Toxicity in C57BL/6J mouse assessed as epithelial necrosis and apoptosis in kidney at 1 mg/kg, sc administered every 3 days for a cycle of 3 injections measured 2 days post last injection; assay type: organism-based; parameters: dose 1 mg/kg, route subcutaneous; settings: in vivo, 48 h; how it was run: as §1
# Mus musculus [7] = assay: Toxicity in C57BL/6J mouse assessed as mild multifocal hepatocellular necrosis and apoptosis in liver at 1 mg/kg, sc administered every 3 days for a cycle of 3 injections measured 2 days post last injection; assay type: organism-based; parameters: dose 1 mg/kg, route subcutaneous; settings: in vivo, 48 h; how it was run: as §1
# Mus musculus [8] = assay: Acute toxicity in C57BL/6J mouse assessed as weight loss at 10 mg/kg, sc after 9 days; assay type: organism-based; parameters: dose 10 mg/kg, route subcutaneous; settings: in vivo, 216 h
# How it was run: (§4)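 Male C57BL/6J mice, 8 weeks old, were acclimated 3 days and then given a single sc injection of 1, 3 or 10 mg/kg in 25% DMSO/saline vehicle (up to 200 μL), n = 4 per group. Weight, behaviour and appearance were monitored daily for 9 days before sacrifice. The humane end point was visible duress or weight loss over 15% of the original.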
# Mus musculus [9] = assay: Toxicity in C57BL/6J mouse assessed as mild tubular attenuation in kidney at 1 mg/kg, sc administered every 3 days for a cycle of 3 injections measured 2 days post last injection; assay type: organism-based; parameters: dose 1 mg/kg, route subcutaneous; settings: in vivo, 48 h; how it was run: as §1
# Mus musculus [10] = assay: Toxicity in C57BL/6J mouse assessed as weight loss at 1 mg/kg, sc administered every 3 days for a cycle of 3 injections; assay type: organism-based; parameters: dose 1 mg/kg, route subcutaneous; settings: in vivo, 72 h
# How it was run: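 8-week-old male C57BL/6J mice, acclimated 3 days, groups of three, dosed sc in 25% DMSO/saline vehicle once every 3 days, sacrificed 2 days after the last injection. Body weight recorded on injection days and at end point; humane end point set at visible duress or >15% loss of original body weight.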
# [11] = Metabolic stability in mouse liver microsomes after 1 hr by LC/MS/MS analysis; assay type: ADME, Microsome; settings: read-out: Stability; how it was run: as §3
# [12] = Metabolic stability in human liver microsomes after 1 hr by LC/MS/MS analysis; assay type: ADME, Microsome; settings: read-out: Stability; how it was run: as §3
# Mus musculus [13] = assay: Acute toxicity in C57BL/6J mouse assessed as tubular epithelial necrosis and apoptosis in kidney at 3 mg/kg, sc after 9 days; assay type: organism-based; parameters: dose 3 mg/kg, route subcutaneous; settings: in vivo, 216 h; how it was run: as §2
# Mus musculus [14] = assay: Acute toxicity in C57BL/6J mouse assessed as diffuse hepatocellular necrosis and apoptosis at 10 mg/kg, sc after 9 days; assay type: organism-based; parameters: dose 10 mg/kg, route subcutaneous; settings: in vivo, 216 h; how it was run: as §2
# Mus musculus [15] = assay: Acute toxicity in C57BL/6J mouse assessed as acute morbidity at 10 mg/kg, sc after 9 days; assay type: organism-based; parameters: dose 10 mg/kg, route subcutaneous; settings: in vivo, 216 h; how it was run: as §4
# Mus musculus [16] = assay: Acute toxicity in C57BL/6J mouse assessed as lesions in lungs at 1 to 10 mg/kg, sc after 9 days; assay type: organism-based; parameters: dose 1-10 mg/kg, route subcutaneous; settings: in vivo, 216 h; how it was run: as §2
# Mus musculus [17] = assay: Acute toxicity in C57BL/6J mouse assessed as lesions in stomach at 1 to 10 mg/kg, sc after 9 days; assay type: organism-based; parameters: dose 1-10 mg/kg, route subcutaneous; settings: in vivo, 216 h; how it was run: as §2
# Mus musculus [18] = assay: Acute toxicity in C57BL/6J mouse assessed as diffuse hepatocellular necrosis and apoptosis at 10 mg/kg, sc after 9 days; settings: in vivo, 216 h
# Mus musculus [19] = assay: Toxicity in C57BL/6J mouse assessed as morbidity at 1 mg/kg, sc administered every 3 days for a cycle of 3 injections; assay type: organism-based; parameters: dose 1 mg/kg, route subcutaneous; settings: in vivo, 72 h
# How it was run: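 Male C57BL/6J mice, 3 per group, given 1 mg/kg sc every 3 days. Weight recorded on injection days. Watched for signs of duress. Humane end point was visible duress or weight loss over 15% of starting body weight.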
# Mus musculus [20] = assay: Acute toxicity in C57BL/6J mouse assessed as lesions in pancreas at 1 to 10 mg/kg, sc after 9 days; assay type: organism-based; parameters: dose 1-10 mg/kg, route subcutaneous; settings: in vivo, 216 h; how it was run: as §2
# Mus musculus [21] = assay: Acute toxicity in C57BL/6J mouse assessed as lesions in heart at 1 to 10 mg/kg, sc after 9 days; assay type: organism-based; parameters: dose 1-10 mg/kg, route subcutaneous; settings: in vivo, 216 h; how it was run: as §2
# [22] = Metabolic stability in human liver microsomes after 1 hr by LC/MS/MS analysis in presence of NADPH; assay type: ADME, Microsome; settings: read-out: Stability; how it was run: as §3
# Mus musculus [23] = assay: Acute toxicity in C57BL/6J mouse assessed as moderate atypical tubular regeneration in kidney at 3 mg/kg, sc after 9 days; assay type: organism-based; parameters: dose 3 mg/kg, route subcutaneous; settings: in vivo, 216 h; how it was run: as §2
# [24] = Drug uptake in nucleus of C57BL/6J mouse liver at 3 mg/kg, sc after 24 hrs by confocal microscopic analysis; assay type: ADME, organism-based; parameters: dose 3 mg/kg, route subcutaneous; settings: in vivo
# How it was run: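 Male C57BL/6J mice, 2 per group, injected with 50 nmol (~3 mg/kg) of fluorescein-conjugated polyamide and sacrificed 24 h later. Liver fixed in 10% formalin for 48 h, cryoprotected in 15% then 30% sucrose, and frozen. Nuclear fluorescence assessed by confocal microscopy in 10 μm sections.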
structure (smiles),measurement,setting,value
CN(CCCNC(=O)c1cc(NC(=O)c2cc(NC(=O)c3cc(NC(=O)c4nc(NC(=O)[C@H](N)CCNC(=O)c5cc(NC(=O)c6cc(NC(=O)c7cc(NC(=O)c8nccn8C)cn7C)cn6C)cn5C)cn4C)cn3C)cn2C)cn1C)CCCNC(=S)Nc1ccc(-c2c3ccc(=O)cc-3oc3cc(O)ccc23)c(C(=O)O)c1,Drug uptake,[1],Active
CN(CCCNC(=O)c1cccc(C(=O)O)c1)CCCNC(=O)c1cc(NC(=O)c2cc(NC(=O)c3cc(NC(=O)c4nc(NC(=O)C[C@@H](N)CNC(=O)c5cc(NC(=O)c6cc(NC(=O)c7cc(NC(=O)c8nccn8C)cn7C)cn6C)cn5C)cn4C)cn3C)cn2C)cn1C,Activity,Mus musculus [2],Toxic
same,Activity,Mus musculus [3],Non-toxic
same,remaining at 1 h,[4],> 90%
same,Activity,Mus musculus [5],Toxic
same,Activity,Mus musculus [6],Toxic
same,Activity,Mus musculus [7],Toxic
same,Activity,Mus musculus [8],Toxic
same,Activity,Mus musculus [9],Toxic
same,Activity,Mus musculus [10],Non-toxic
same,remaining at 1 h,[11],> 90%
same,remaining at 1 h,[12],> 90%
same,Activity,Mus musculus [13],Toxic
same,Activity,Mus musculus [14],Toxic
same,Activity,Mus musculus [15],Toxic
same,Activity,Mus musculus [16],Non-toxic
same,Activity,Mus musculus [17],Non-toxic
same,Activity,Mus musculus [18],Toxic
same,Activity,Mus musculus [19],Non-toxic
same,Activity,Mus musculus [20],Non-toxic
same,Activity,Mus musculus [21],Non-toxic
same,remaining at 1 h,[22],> 90%
same,Activity,Mus musculus [23],Toxic
CC(=O)N[C@@H](CNC(=O)c1cc(NC(=O)c2cc(NC(=O)c3cc(NC(=O)c4nccn4C)cn3C)cn2C)cn1C)CC(=O)Nc1cn(C)c(C(=O)Nc2cc(C(=O)Nc3cc(C(=O)Nc4cc(C(=O)NCCCN(C)CCCNC(=S)Nc5ccc(-c6c7ccc(=O)cc-7oc7cc(O)ccc67)c(C(=O)O)c5)n(C)c4)n(C)c3)n(C)c2)n1,Drug uptake,[24],Active
